Experimental findings from ChEMBL document CHEMBL4325822, “Discovery of a tetrazolyl β-carboline with in vitro and in vivo osteoprotective activity under estrogen-deficient conditions” (Medchemcomm, 2018) are described below.

Data set [1] has as its system Rattus norvegicus. Kind of data set: Antiosteoporotic activity in Sprague-Dawley rat model of OVX-induced bone loss assessed as mineral apposition rate at 5 mg/kg, po via gavage for 12 weeks by microcomputed tomographic analysis (reference value: 0.169 +/- 0.004 umeter/day). In kind it is functional. In short, it runs like this: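 Female Sprague-Dawley rats, 10-12 weeks old, ten per group, were ovariectomized and left 12 weeks for osteopenia. They were then dosed once daily by oral gavage for 12 weeks in 1% gum acacia vehicle. The estradiol arm received 100 µg·kg⁻¹ subcutaneously five days a week. Tetracycline and calcein were given intraperitoneally at 20 mg·kg⁻¹ each. Femur cross-sections (50 µm) were imaged by fluorescence microscopy for MAR and BFR.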

Data set [2] is described as follows: Induction of osteoblast differentiation in Sprague-Dawley rat calvarial osteoblasts assessed as alkaline phosphatase activity after 48 hrs using PNPP as substrate by spectrophotometric method. In kind it is functional, cell-based. To be noted: Rattus norvegicus, Sprague-Dawley, Calvarial osteoblast, 48 h; read-out: EC50. An outline of the steps: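 Calvarial osteoblasts at 2 × 10³ cells/well. Treated 48 h with varied concentrations in differentiation medium (5% charcoal-treated FBS, 10 mM β-glycerophosphate, 50 µg·mL⁻¹ ascorbic acid). Total ALP read with PNPP substrate at 405 nm. Cell-free wells check for compound interference with substrate or absorbance.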

Data set [3] concerns Calvarial osteoblast. As to the kind of experiment: Osteogenic activity in Sprague-Dawley rat calvarial osteoblasts assessed as mineralized nodule formation at 100 pM after 21 days by alizarin red-S staining based colorimetric method. Type of data set: functional. An outline of the steps: (§1)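 Osteoblasts at 10,000–15,000 cells/cm² in duplicate plates, 21 days in differentiation medium, medium changed every 48 h. Cells fixed in 4% PFA, stained with alizarin red-S (40 mM, pH 4.5, 30 min) and photographed. Stain extracted with 10% acetic acid, pH brought to 4.5 with ammonium hydroxide, read at 405 nm, normalized to cell number.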

Data set [4] has as its system Rattus norvegicus. As to the kind of experiment: Upregulation of OCN mRNA expression in femur bone of Sprague-Dawley rat model of OVX-induced bone loss at 1 to 5 mg/kg, po via gavage for 12 weeks by qPCR analysis. In kind it is functional, organism-based. In short, it runs like this:
(§2)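 Ovariectomized female SD rats, osteopenic after 12 weeks, dosed orally once daily for 12 weeks (1.0 or 5.0 mg·kg⁻¹·day⁻¹, 1% gum acacia vehicle); sham and OVX vehicle groups included. Femurs collected at sacrifice for qRT-PCR, analysed by the ΔΔCT method.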
For orientation: Real-time PCR tracks product formation cycle by cycle.

Data set [5] in a line: Antioxidant activity assessed as DPPH radical scavenging activity at 250 ug/ml after 30 mins by spectrophotometric method relative to control. Type of data set: functional. In short, it runs like this: (§3)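 The compound was serially diluted from 1000 to 1.95 µg·ml⁻¹ and mixed 1:1 with DPPH in methanol. After 30 min at room temperature, absorbance was read at 517 nm. Scavenging (%) = [(Abc − Abs)/Abc] × 100, where Abc is DPPH without compound.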
On the technique in general: DPPH is a stable violet radical that fades when it is reduced.

Data set [6] can be described thus: Toxicity in Sprague-Dawley rat model of OVX-induced bone loss assessed as luminal area at 1 mg/kg, po via gavage for 12 weeks (reference value: 0.01 +/- 0.0004 mm2). Type of data set: organism-based. To be noted: in vivo, 2016 h.
Data set [7] has as its system Rattus norvegicus. As to the kind of experiment: Upregulation of Runx2 mRNA expression in femur bone of Sprague-Dawley rat model of OVX-induced bone loss at 1 to 5 mg/kg, po via gavage for 12 weeks by qPCR analysis. Type of data set: functional, organism-based. An outline of the steps: as §2
Data set [8] deals with Rattus norvegicus. Kind of data set: Antiosteoporotic activity in Sprague-Dawley rat model of OVX-induced bone loss assessed as decrease in serum CTX level at 1 to 5 mg/kg, po via gavage for 12 weeks by ELISA. In kind it is functional, organism-based. An outline of the steps: (§4)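 Ovariectomy model as above: 12 weeks of osteopenia, then 12 weeks of daily gavage or subcutaneous estradiol. Serum was separated at autopsy, and CTX and PINP were measured by ELISA kits.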
(ELISA stands for enzyme-linked immunosorbent assay.)

Data set [9] can be described thus: Antioxidant activity assessed as DPPH radical scavenging activity at 1.95 ug/ml after 30 mins by spectrophotometric method relative to control. In kind it is functional. In short, it runs like this: as §3
Data set [10] concerns Rattus norvegicus. As to the kind of experiment: Antiosteoporotic activity in Sprague-Dawley rat model of OVX-induced bone loss assessed as restoration of bone mineral density loss in femur bone at 1 to 5 mg/kg po via gavage for 12 weeks by microcomputed tomographic analysis relative to control. Type of data set: functional. An outline of the steps: (§5)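 Adult female Sprague-Dawley rats were ovariectomized and left 12 weeks to become osteopenic. They then received 12 weeks of once-daily oral gavage (1% gum acacia vehicle) or subcutaneous estradiol, five days a week. Femurs were collected at sacrifice and scanned by micro-CT for BMD and trabecular microarchitecture. Ten rats per group; mean ± SEM.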

In data set [11] the target is I-kappa-B kinase (Rattus norvegicus) (UniProt Q9QY78+G3V926+Q6TMG5). Kind of data set: Inhibition of IKK in Sprague-Dawley rat calvarial osteoblasts assessed as reduction in TNFalpha-induced NFkB nuclear translocation at 100 pM after 24 hrs by immunofluorescence assay. Type of data set: cell-based. To be noted: Calvarial osteoblast. In short, it runs like this: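 Primary rat osteoblasts on chamber slides given TNFα (10 ng·ml⁻¹) for 24 h, with or without treatment. Then 4% PFA fixation, 0.1% Triton X-100, anti-NF-κB overnight, and Cy3 anti-rabbit secondary. Fluorescence imaged at excitation 552 nm, emission 570 nm.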

The subject of data set [12] is Rattus norvegicus. As to the kind of experiment: Upregulation of type-1 collagen mRNA expression in femur bone of Sprague-Dawley rat model of OVX-induced bone loss at 1 to 5 mg/kg, po via gavage for 12 weeks by qPCR analysis. Type of data set: functional, organism-based. In short, it runs like this:
as §2

Data set [13] relates to Calvarial osteoblast. Kind of data set: Antioxidant activity in Sprague-Dawley rat calvarial osteoblasts assessed as inhibition of TNFalpha-induced intracellular ROS production at 100 pM after 24 hrs by DCFH-DA staining based fluorescence assay. In kind it is functional, cell-based. An outline of the steps: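 Primary rat calvarial osteoblasts were treated 24 h, then washed twice with serum-free medium. DCFH-DA (10 µg·mL⁻¹) was added in medium with 2% serum, followed by 30 min in the dark. Fluorescence was read at Ex 485/Em 535 nm.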

Data set [14] in a line: Toxicity in Sprague-Dawley rat model of OVX-induced bone loss assessed as luminal area at 5 mg/kg, po via gavage for 12 weeks (reference value: 0.01 +/- 0.0004 mm2). Type of data set: organism-based. To be noted: in vivo, 2016 h.
Data set [15] deals with Rattus norvegicus. As to the kind of experiment: Antiosteoporotic activity in Sprague-Dawley rat model of OVX-induced bone loss assessed as increase in serum PINP level at 1 to 5 mg/kg, po via gavage for 12 weeks by ELISA. In kind it is functional, organism-based. In short, it runs like this: as §4
Data set [16] has as its system Rattus norvegicus. As to the kind of experiment: Antiosteoporotic activity in Sprague-Dawley rat model of OVX-induced bone loss assessed as increase in femoral bone strength by measuring energy at 5 mg/kg, po via gavage for 12 weeks by 3 point bending test (reference value: 46.27 +/- 4.36 mJ). In kind it is functional.
For data set [17], the system named is Rattus norvegicus. As to the kind of experiment: Antiosteoporotic activity in Sprague-Dawley rat model of OVX-induced bone loss assessed as protection against microarchitectural deterioration by measuring trabecular number at 5 mg/kg, po via gavage for 12 weeks by microcomputed tomographic analysis (reference value: 0.56 +/- 0.06 /millimeter). Type of data set: functional. An outline of the steps: as §5

A short description of data set [18]: Antioxidant activity assessed as DPPH radical scavenging activity after 30 mins by spectrophotometric method. Type of data set: functional. In short, it runs like this:
as §3

The subject of data set [19] is Calvarial osteoblast. Kind of data set: Osteogenic activity in Sprague-Dawley rat calvarial osteoblasts assessed as mineralized nodule formation at 100 pM after 21 days by alizarin red-S staining based light microscopic method. In kind it is functional, cell-based. An outline of the steps: as §1
Data set [20] can be described thus: Toxicity in Sprague-Dawley rat model of OVX-induced bone loss assessed as luminal epithelial height at 5 mg/kg, po via gavage for 12 weeks (reference value: 27.29 +/- 0.96 umeter). In kind it is organism-based. To be noted: in vivo, 2016 h.

Calls of active or inactive are those of the source. The rule behind the calls is not given here.

What is called EC50 is the midpoint of the concentration-response curve. `CCOC(=O)c1cc2c([nH]c3ccccc32)c(C(c2nnnn2C(C)(C)C)N2CCN(C)CC2)n1` (stereo not given): the Activity in the data set on Rattus norvegicus [1] is 0.92 micrometer/day; in the data set on Calvarial osteoblast [3], 70%; in data set [5], 37.8%; in data set [6], 0.012 mm2; in data set [9] it was 3.34%; with Rattus norvegicus [10], 46%. Besides, the Activity in [14] was 0.012 mm2; with Rattus norvegicus [16] it was 60.87 mJ; in the data set on Rattus norvegicus [17], 1.38 /millimeter; in [18], “Dose-dependent effect”; in data set [20] it was 3.61 um. Also, in data set [2], the EC50 was found to be 900 nM. The outcome in the data set on Rattus norvegicus [4], in the data set with Rattus norvegicus [7], in the data set on Rattus norvegicus [8], with Rattus norvegicus [12], with Rattus norvegicus [15] and in the data set on Calvarial osteoblast [19] was Active. Also, the inhibition result (in data set [11]; in the data set on Calvarial osteoblast [13]) was “Active” in each case.
